# Assay results taken from ChEMBL document CHEMBL3352213, “Development of dual targeting inhibitors against aggregations of amyloid-β and tau protein” (Eur J Med Chem, 2014).
# Experiments:
# [1] = molecular target: T1, Amyloid-beta precursor protein (Homo sapiens, UniProt P05067); assay: Inhibition of amyloid beta (1-42) aggregation (unknown origin) at 10 uM after 24 hrs by thioflavin T fluorescence method
# [2] = molecular target: T2, Microtubule-associated protein tau (Homo sapiens, UniProt P10636); assay: Inhibition of His-tagged human brain tau 3R MBD aggregation at 10 uM after 16 hrs by thioflavin T fluorescence method
# T2 sequence (P10636 whole entry): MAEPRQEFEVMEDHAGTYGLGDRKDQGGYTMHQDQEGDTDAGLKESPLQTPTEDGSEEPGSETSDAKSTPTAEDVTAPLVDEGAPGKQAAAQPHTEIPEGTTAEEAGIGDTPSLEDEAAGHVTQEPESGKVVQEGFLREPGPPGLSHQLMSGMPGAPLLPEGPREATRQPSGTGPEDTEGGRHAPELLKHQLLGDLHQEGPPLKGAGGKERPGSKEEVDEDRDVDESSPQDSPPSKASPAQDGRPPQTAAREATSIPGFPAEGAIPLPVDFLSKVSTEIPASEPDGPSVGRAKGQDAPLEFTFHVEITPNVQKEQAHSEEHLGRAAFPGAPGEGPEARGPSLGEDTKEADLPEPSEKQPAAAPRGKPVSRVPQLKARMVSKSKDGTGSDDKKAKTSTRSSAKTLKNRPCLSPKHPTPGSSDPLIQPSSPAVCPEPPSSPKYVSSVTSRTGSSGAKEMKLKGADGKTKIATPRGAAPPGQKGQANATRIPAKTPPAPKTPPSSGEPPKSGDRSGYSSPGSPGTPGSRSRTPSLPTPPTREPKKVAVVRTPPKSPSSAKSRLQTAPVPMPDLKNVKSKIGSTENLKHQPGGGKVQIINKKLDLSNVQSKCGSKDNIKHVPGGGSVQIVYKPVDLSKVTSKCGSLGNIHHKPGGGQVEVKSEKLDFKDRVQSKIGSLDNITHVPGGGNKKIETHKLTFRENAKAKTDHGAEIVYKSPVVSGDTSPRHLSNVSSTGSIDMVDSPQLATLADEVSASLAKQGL
# How it was run: (§1)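 His-tagged 3R MBD tau expressed in E. coli BL21(DE3), purified by Ni-chelate chromatography, dialysed against ammonium acetate and freeze-dried. Tau 10 μM plus heparin 10 μM in 50 mM Tris–HCl pH 7.6 with compound (0.1–10 μM, DMSO), incubated 37 °C 16 h in the dark. Background fluorescence read first, then 10 μM ThT added; ThT fluorescence at ex 440/em 486 nm.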
# [3] = molecular target: T2, Microtubule-associated protein tau; assay: Inhibition of His-tagged human brain tau 3R MBD aggregation after 16 hrs by thioflavin T fluorescence method
# [4] = molecular target: T1, Amyloid-beta precursor protein; assay: Inhibition of amyloid beta (1-42) aggregation (unknown origin) after 24 hrs by thioflavin T fluorescence method
# [5] = molecular target: T2, Microtubule-associated protein tau; assay: Inhibition of His-tagged human brain tau 3R MBD aggregation at 1 uM after 16 hrs by thioflavin T fluorescence method; how it was run: as §1
# [6] = molecular target: T1, Amyloid-beta precursor protein; assay: Inhibition of amyloid beta (1-42) aggregation (unknown origin) at 1 uM after 24 hrs by thioflavin T fluorescence method
# T1 sequence (P05067 whole entry): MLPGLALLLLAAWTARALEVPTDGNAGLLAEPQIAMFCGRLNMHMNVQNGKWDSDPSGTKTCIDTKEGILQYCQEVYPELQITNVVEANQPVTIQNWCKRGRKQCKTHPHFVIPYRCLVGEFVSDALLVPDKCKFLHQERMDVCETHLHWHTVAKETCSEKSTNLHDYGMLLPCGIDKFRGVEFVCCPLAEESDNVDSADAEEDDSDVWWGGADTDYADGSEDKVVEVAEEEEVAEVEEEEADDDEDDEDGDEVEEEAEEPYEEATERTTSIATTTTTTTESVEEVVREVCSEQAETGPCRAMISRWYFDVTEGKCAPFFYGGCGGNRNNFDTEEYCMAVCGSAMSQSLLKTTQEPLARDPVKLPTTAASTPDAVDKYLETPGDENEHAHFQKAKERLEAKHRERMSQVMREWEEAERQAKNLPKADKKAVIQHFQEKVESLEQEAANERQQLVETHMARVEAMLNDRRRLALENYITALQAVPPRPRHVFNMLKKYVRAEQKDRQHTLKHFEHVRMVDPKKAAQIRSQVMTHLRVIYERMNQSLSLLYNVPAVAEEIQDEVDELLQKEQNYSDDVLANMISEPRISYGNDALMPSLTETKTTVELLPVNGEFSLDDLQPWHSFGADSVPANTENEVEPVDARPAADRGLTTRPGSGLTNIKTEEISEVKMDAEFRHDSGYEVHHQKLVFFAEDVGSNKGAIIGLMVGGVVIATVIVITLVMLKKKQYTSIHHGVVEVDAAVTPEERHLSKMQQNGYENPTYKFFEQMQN
Compound,inhibition [1] [%],inhibition [2] [%],IC50 [3] [µM],IC50 [4] [µM],inhibition [5] [%],inhibition [6] [%]
N#CC(C#N)=Cc1ccc(-c2ccc(-c3ccc(N(c4ccccc4)c4ccccc4)cc3)c3nsnc23)s1,30,15,> 10,> 10,,
O=Cc1ccc(-c2ccc(-c3ccc(N(c4ccccc4)c4ccccc4)cc3)c3nsnc23)s1,44,11,> 10,> 10,,
CN1C(=O)C(=Cc2ccc(-c3ccc(-c4ccc(N(c5ccccc5)c5ccccc5)cc4)s3)s2)C(=O)N(C)C1=O,18,7,> 10,> 10,,
COc1ccc(-c2ccc(-c3ccc(C=O)s3)s2)cc1,0,18,> 10,> 10,,
CN(C)c1ccc2nc3ccc(N)cc3[s+]c2c1,,,< 3,< 3,,
O=Cc1ccc(-c2ccc(-c3ccc4[nH]ccc4c3)s2)s1,46,,1.6,> 10,,
CNc1ccc2nc3ccc(N(C)C)cc3[s+]c2c1,,,< 3,< 3,,
CC(C)(C)n1c2cc(-c3ccc(N(c4ccccc4)c4ccccc4)cc3)sc2c2sc(-c3ccc(C=O)s3)cc21,36,15,> 10,> 10,,
COc1ccc(-c2cc3c(s2)c2sc(-c4ccc(C=O)s4)cc2n3C(C)(C)C)cc1,,,0.29,0.38,74,61
O=C1NC(=O)C(=Cc2ccc(-c3ccc(-c4ccc(N(c5ccccc5)c5ccccc5)cc4)s3)s2)C(=O)N1,0,12,> 10,> 10,,
COc1ccc(-c2cc3c(s2)c2sc(-c4ccc(C=C(C#N)C#N)s4)cc2n3C(C)(C)C)cc1,18,27,> 10,> 10,,
O=c1c(O)c(-c2ccc(O)c(O)c2)oc2c(O)c(O)cc(O)c12 [GOSSYPETIN],,,< 3,< 3,,
O=Cc1ccc(-c2ccc(-c3ccc(N(c4ccccc4)c4ccccc4)cc3)s2)s1,,12,> 10,7.1,,
N#C/C(=C\c1ccc(-c2ccc(-c3ccc(N(c4ccccc4)c4ccccc4)cc3)s2)s1)C(=O)O,,,1.7,< 0.41,,82
N#C/C(=C\c1ccc(-c2ccc(-c3ccc(N(c4ccccc4)c4ccccc4)cc3)c3nsnc23)s1)C(N)=O,46,24,> 10,> 10,,
CC(C)(C)n1c2cc(-c3ccc(N(c4ccccc4)c4ccccc4)cc3)sc2c2sc(-c3ccc(/C=C(\C#N)C(N)=O)s3)cc21,36,33,> 10,> 10,,
CN(C)c1ccc2nc3ccc(=[N+](C)C)cc-3sc2c1 [METHYLENE BLUE CATION],,,,0.55,,
COc1ccc(-c2cc3c(s2)c2sc(-c4ccc(/C=C(\C#N)C(N)=O)s4)cc2n3C(C)(C)C)cc1,,,0.3,0.55,,
N#C/C(=C\c1ccc(-c2ccc(-c3ccc(N(c4ccccc4)c4ccccc4)cc3)s2)s1)C(N)=O,,29,> 10,1.5,,
CC(C)(C)n1c2cc(-c3ccc(N(c4ccccc4)c4ccccc4)cc3)sc2c2sc(-c3ccc(C=C(C#N)C#N)s3)cc21,16,18,> 10,> 10,,
N#CC(C#N)=Cc1ccc(-c2ccc(-c3ccc(N(c4ccccc4)c4ccccc4)cc3)s2)s1,43,14,> 10,> 10,,
COc1ccc(-c2ccc(-c3ccc(C=C(C#N)C#N)s3)s2)cc1,,28,> 10,< 1,,78
